# Assay outcomes deposited in PubChem BioAssay by several laboratories.
# Only some compounds are listed: those with a hit (about 1.5% of all), similar ones and a draw of the others.
# CHT allo act: CHT positive allosteric modulators, primary screen, cell-based, membrane potential dye, choline EC20; AID 488977, 2010; hit rate 0.49% among 310,000; B-score at 10 µM; High affinity choline transporter 1 (Homo sapiens), Q9GZV3; CHT-expressing cells; hits give high values; LV-AA mutant CHT in HEK293 cells;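 active means initial fluorescence not abnormally high and integrated response B-score, plate-corrected, over 3 SD above library mean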
# T cell modulator: modulators of CD8 T cell-vesicle binding, primary screen, mouse 2C CD8+ T cells, flow cytometry | 2C CD8+ T cell-vesicle binding; hits give low values | response (vesicle binding), % at 7 µM | hit rate 0.068% among 330,000 | AID 2052, 2009;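 active means response, share of CD8 T cells binding vesicles, and their 90th percentile fluorescence all below set limits, cut at about 80% in these data, passing the limit was not always enough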;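 further: values below 100% mean blocked vesicle binding to the CD8+ T cells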
#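 incubation = binding step 1.5 h, 37 °C, antibody labelling 20 min, ice | test system = 2C mouse CD8+ T cells | read-out basis = percent CD8+ FL2 mean versus row control | controls = Peptide-free naked vesicles (low) and QL9 vesicles with 0.7% DMSO vehicle (high) | detection = flow cytometry of vesicle-bound cells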
# CHT block: inhibitors of human choline transporter CHT; High affinity choline transporter 1 (Homo sapiens), Q9GZV3; CHT-expressing cells, membrane potential dye, choline response; hits give low values; B-score at 10 µM; hit rate 0.86% among 310,000;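 active means B-score over 3 SD under the library average, and starting fluorescence ratio not unusually high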;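 further: choline stimulus applied at its EC90 after an EC20 pre-addition; B-score computed on integrated fluorescence ratio after choline addition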
# VLA-4 inh: inhibition in human VLA-4 binding assay, primary screen, VLA-4 allosteric modulator project, MLPCN library, flow cytometry, VLA-4 expressing cells. hit rate 0.2% among 330,000. inhibition, % (about 7 µM as worked out from the volumes in the protocol). ligand binding flow cytometry; in the data active means inhibition above about 50%
# Target sequence (P13612 whole entry, looked up): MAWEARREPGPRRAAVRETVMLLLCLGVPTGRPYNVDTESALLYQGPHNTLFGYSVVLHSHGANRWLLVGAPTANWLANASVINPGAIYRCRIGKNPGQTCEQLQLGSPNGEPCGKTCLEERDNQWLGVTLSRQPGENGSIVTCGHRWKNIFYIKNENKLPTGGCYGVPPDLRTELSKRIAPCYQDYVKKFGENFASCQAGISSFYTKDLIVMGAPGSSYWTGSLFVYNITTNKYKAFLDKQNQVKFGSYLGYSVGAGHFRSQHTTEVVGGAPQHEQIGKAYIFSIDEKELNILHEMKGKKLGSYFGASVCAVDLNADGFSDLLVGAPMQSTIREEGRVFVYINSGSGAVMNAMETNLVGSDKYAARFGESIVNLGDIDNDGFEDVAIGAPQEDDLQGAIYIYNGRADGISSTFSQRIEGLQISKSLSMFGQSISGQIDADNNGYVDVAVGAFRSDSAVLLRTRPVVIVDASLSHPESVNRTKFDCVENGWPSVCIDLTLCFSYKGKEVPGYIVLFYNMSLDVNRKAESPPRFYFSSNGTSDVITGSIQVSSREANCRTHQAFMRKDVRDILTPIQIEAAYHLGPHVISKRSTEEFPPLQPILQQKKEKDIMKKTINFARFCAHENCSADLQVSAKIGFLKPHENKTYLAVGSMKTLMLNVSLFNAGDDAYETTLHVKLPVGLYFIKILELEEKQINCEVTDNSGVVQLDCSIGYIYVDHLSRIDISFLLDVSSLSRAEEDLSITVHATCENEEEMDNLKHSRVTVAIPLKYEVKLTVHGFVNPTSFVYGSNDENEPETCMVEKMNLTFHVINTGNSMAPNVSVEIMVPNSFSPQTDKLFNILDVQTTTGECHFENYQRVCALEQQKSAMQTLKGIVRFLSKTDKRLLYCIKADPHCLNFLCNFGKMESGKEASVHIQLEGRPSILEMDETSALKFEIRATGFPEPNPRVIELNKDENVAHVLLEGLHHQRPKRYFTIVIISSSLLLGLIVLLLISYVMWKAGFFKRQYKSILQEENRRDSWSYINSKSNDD
# CHT block conf: CHT inhibitors, confirmation, cell-based, membrane potential dye, duplicate; shares compounds with CHT block; CHT-expressing cells, choline membrane potential dye; LV-to-AA substituted CHT, HEK293 cells; CHT activity remaining % of control (hits give low values), % at 10 µM; hit rate 70% among 2,400;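 active means choline transporter activity left, mean of duplicates at 10 µM, below buffer-only control mean minus 3 SD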;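 further: depolarization triggered by choline at its EC90 following an EC20 pre-addition; 0% = hemicholinium-3 full block and 100% = buffer-only control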
# HEK293 CHT ctr: membrane potential effects in parental HEK293, counter-screen for CHT inhibitor project, cell-based, membrane potential dye | shares compounds with CHT block | choline response; active = decrease or increase beyond buffer ±3SD | membrane potential ratio readout (active if shifted either direction beyond buffer ±3SD; no single direction) at 10 µM | hit rate 4% among 2,400;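 further: parental cells lack the transporter so any hit is non-specific; ratio is peak minus trough fluorescence over baseline after EC90 choline challenge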
# * hit, by the source's call; i = inactive; nt = no result shown.
SMILES,CHT allo act,T cell modulator,CHT block,VLA-4 inh,CHT block conf,HEK293 CHT ctr
CCCCCn1c(=O)[nH]c2cc(C(=O)NCCCN3CCCCC3CC)ccc2c1=O (centres undefined),i,242,-6*,3,41%*,i
CCN(C(=O)CSc1nc2ccc(C)cc2[nH]1)C1CCS(=O)(=O)C1 (centres undefined),nt,420,nt,6,nt,nt
COc1ccccc1NC(=S)N1CCC(C(=O)c2ccc(F)cc2)CC1,i,269,i,3,nt,nt
O=C(OCc1nc2ccsc2c(=O)[nH]1)c1ccco1,i,397,i,33,nt,nt
CCOc1c(Cl)cc(/C=C/C(=O)N(CC)CC(=O)NCc2cccs2)cc1OC,i,207,-7.6*,-1,i,i
Cc1ccc(-c2cc(C(=O)NCCCn3ccnc3)c3cc(Br)ccc3n2)o1,i,169,-9.2*,-14,24%*,i
CCCC[n+]1c2ccccc2cc2ccccc21,i,35,i,18,nt,nt
COc1ccc(C2Nc3ccccc3C(=O)N2c2ccc(C)cc2)cc1Cn1cc([N+](=O)[O-])cn1 (centres undefined),i,479,i,-7,nt,nt
CCCn1nc(NS(=O)(=O)c2cccc3nonc23)c2cc3cccc(C)c3nc21,i,508,-6.3*,7,54%*,i
Clc1cccc(CNCCNCc2cccc(Cl)c2)c1,i,130,-7*,15,70%*,i
CCCC(=O)NC(=S)Nc1cccc(NC(=O)c2ccccc2Cl)c1,i,290,-12*,12,14%*,i
COc1cc(CNC(C)C23CC4CC(CC(C4)C2)C3)ccc1OCC(=O)NC(C)(C)C (centres undefined),i,495,i,-2,nt,nt
Cc1cc(C)c2c(N=NN3CCOCC3)[nH]nc2n1,i,210,i,9,nt,nt
CCCn1nnc(NC(=S)NC(=O)/C=C/c2ccco2)n1,i,0,i,-1,nt,nt
COc1ccc(Nc2nc3ccccc3n2C)cc1,i,424,-6.5*,15,53%*,i
CCCCn1c(SCc2nnc(-c3ccccc3)o2)nc2c1c(=O)n(C)c(=O)n2C,i,163,-5.6*,6,34%*,i
COc1ccc(S(=O)(=O)NCC2CCCO2)cc1NC(=O)c1ccccc1F (centres undefined),i,228,i,10,nt,nt
O=C(Cc1c(F)cccc1Cl)NNC(=O)c1ccccc1Cl,nt,262,nt,1,nt,nt
CCOc1ccc(N2C(=O)CN(O)C=C3N=c4ccccc4=C32)cc1,i,313,i,0,nt,nt
Cc1ccc(C(=O)N2CCN(c3ccccc3)CC2)cc1S(=O)(=O)N1CCCC1,i,256,-9.5*,-1,55%*,i
Oc1c(Br)cc(Br)cc1C=Nc1cccc2ncccc12,i,434,-8.2*,0,53%*,i
CCN(C[C@H]1N[C@@](CC)(C(=O)OC)[C@H]2C(=O)N(C)C(=O)[C@@H]12)C(=O)Nc1ccc(C)cc1,nt,0,nt,-14,nt,nt
CC(C)(C)OC(=O)NCCCCCc1nnc(SCC(N)=O)o1,i,578,-6.3*,1,i,i
COc1ccc(-c2nnc(CSc3nc4ccccc4c(=O)n3CC3CCCO3)o2)cc1OC (centres undefined),i,302,-7.4*,-2,49%*,i
COCCNC(=O)C(c1ccc(F)cc1)N(Cc1cccs1)C(=O)CCC(=O)Nc1ccccn1 (centres undefined),i,235,i,-3,nt,nt
CC(=O)OCCCCCCCCCCC[N+]1(C)CCCCC1,i,541,-8.3*,10,27%*,i
Cc1cc(C)cc(OCC(O)CN2CCC(CN3C(=O)c4cccc5cccc(c45)C3=O)CC2)c1 (centres undefined),i,479,-5.5*,-26,58%*,i
CCOc1ccc(C(=O)OC(C)CN2CCN(C)CC2)cc1 (centres undefined),i,450,i,8,nt,nt
CCN(CC)S(=O)(=O)c1cc(C(=O)N2CCc3ccccc32)ccc1Cl,i,377,-5.8*,-9,67%*,i
CC(C1CC2CCC1C2)n1c(-c2ccco2)n[nH]c1=S (centres undefined),i,120,i,-5,nt,nt
